Measured values pooled from the literature.
Compare with care: the assays were run in different laboratories.
Target: Mitotic checkpoint serine/threonine-protein kinase BUB1 (BUB1, Homo sapiens, UniProt O43683)

| Compound | read-out | method | concentration | remaining binding [%] |
| --- | --- | --- | --- | --- |
| CN([C@@H]1CCc2c(CC(=O)O)c3ccccc3n2C1)S(=O)(=O)c1ccc(F)cc1 | cell-free assay | competition with immobilised ligand | 1 µM | 79 |
| N[C@H]1CCN(c2nccc(-c3cnn4ncccc34)n2)C1 | binding | – | 1 µM | 97 |
| c1cncc(-c2cccc(Nc3nccc(NC4CCCCC4)n3)c2)c1 | binding | competition with immobilised ligand | 10 µM | 59 |
| O=C(NCCCN1CCOCC1)c1ccc(Nc2nccc(-c3cc4ccccc4s3)n2)cc1 | binding | competition with immobilised ligand | 1 µM | 72 |
| CN(C)c1nccc(-c2cnn3ncccc23)n1 | binding | – | 1 µM | 74 |
| O=C(NCC1CCOCC1)c1n[nH]cc1NC(=O)c1c(F)cccc1F | binding | competition with immobilised ligand | 1 µM | 71 |
| CN(C)CC#Cc1ccc(OCCCc2sc(N3CCc4cccc(C(=O)Nc5nc6ccccc6s5)c4C3)nc2C(=O)O)c(F)c1 | cell-free assay | competition with immobilised ligand | 1 µM | 81 |
| COc1ccnn2ncc(-c3ccnc(N(C)C)n3)c12 | binding | – | 1 µM | 96 |
| CC(=O)C1=C(C)N(c2cccc(C(F)(F)F)c2)C(=O)N[C@@H]1c1ccc(C#N)nc1 | cell-free assay | competition with immobilised ligand | 1 µM | 100 |
| COc1ncc2cc3ccccc3nc2c1C#N | cell-free assay | competition with immobilised ligand | 5 µM | 92 |
| COc1cnc(Nc2cccc(S(N)(=O)=O)c2)nc1N1CCN(c2ccccc2)CC1 | binding | competition with immobilised ligand | 1 µM | 69 |
| Cc1nc(Cc2cccc(C(F)(F)F)c2)sc1-c1ccc(C(N)=O)nc1 | cell-free assay | competition with immobilised ligand | 1 µM | 100 |
| Cc1cnn2ncc(-c3ccnc(N(C)C)n3)c2c1 | binding | – | 1 µM | 63 |
| CCCCN(CCCC)C(=O)CN1C[C@H](c2cc(OC)c3c(c2)OCO3)[C@@H](C(=O)O)[C@@H]1CC(C)(C)CCC | cell-free assay | competition with immobilised ligand | 1 µM | 75.4 |
| O=C(c1ccc(Nc2ncc(Cl)c(-c3cc4ccccc4s3)n2)cc1)N1CCC(N2CCCC2)CC1 | binding | competition with immobilised ligand | 1 µM | 53 |
| CNC(=O)[C@@H]1CC[C@@H](n2c(-c3ccc4cnccc4c3)nc3ccc(C(=O)NCc4cccc(C(N)=O)c4)cc32)C1 | binding | competition with immobilised ligand | 1 µM | 100 |
| CCN1CCN(Cc2ccc(C(=O)Nc3ccc(C)c(Oc4ccc5c(c4)CC(=O)N5)c3)cc2C(F)(F)F)CC1 | binding | competition with immobilised ligand | 1 µM | 100 |
| Cc1cnc(Nc2ccc(C(=O)N3CCC(N4CCCC4)CC3)cc2)nc1-c1cc2ccccc2s1 | binding | competition with immobilised ligand | 1 µM | 39 |
| O=C(N1CCS(=O)(=O)CC1)N1C[C@H](c2ccc(OC(F)(F)F)cc2)C[C@H](c2nc(C3CC3)no2)C1 | cell-free assay | competition with immobilised ligand | 1 µM | 100 |
| C[C@H]1CCN(c2nccc(-c3cnn4ncccc34)n2)C1 | binding | – | 1 µM | 52 |
| C[C@@H]1CN(c2cc(-c3n[nH]c4ccc(OC5(C)CC5)cc34)ncn2)C[C@H](C)O1 | cell-free assay | competition with immobilised ligand | 0.1 µM | 84 |
| F[C@@H]1CCN(c2nccc(-c3cnn4ncccc34)n2)C1 | binding | – | 1 µM | 72 |
